Four molecules from ChEMBL document CHEMBL4000230, “Design, synthesis and biological evaluation of regioisomers of 666-15 as inhibitors of CREB-mediated gene transcription” (Bioorg Med Chem Lett, 2017) can be followed below.

Test [1] is described as follows: Inhibition of forskolin-stimulated CREB (unknown origin)-mediated gene transcription in HEK293T cells preincubated for 30 mins followed by forskolin-stimulation measured after 6 hrs by luciferase reporter gene assay. The test is classed as cell-based. The settings on record: Homo sapiens, HEK-293T. The method, boiled down:
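HEK 293T cells transfected with a renilla luciferase reporter driven by three tandem CRE copies. Treated with increasing compound concentrations (50 nM to 50 μM) for 30 min, then forskolin (10 μM) for 6 h, then luciferase measured. Luciferase normalized to lysate protein concentration. IC50 by non-linear regression of dose-response curves.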

For a further test, the system named is MDA-MB-231. The experiment in a line: Cytotoxicity against human MDA-MB-231 cells assessed as growth inhibition after 72 hrs by MTT assay. The settings on record: MDA-MB-231, 72 h. The test is classed as functional. In short, it runs like this:
(§1)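 Growth inhibition read by MTT after 72 h incubation of the indicated cells with drug; GI50 taken from this assay.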
In general terms: Tetrazolium assays rely on reduction of a dye to a coloured formazan, in cell work by metabolically active cells.

The subject of the next test is MDA-MB-468. The experiment in a line: Cytotoxicity against human MDA-MB-468 cells assessed as growth inhibition after 72 hrs by MTT assay. The test is classed as functional. The settings on record: MDA-MB-468, 72 h. The method, boiled down: as §1

As for `NCCCOc1cc(C(=O)NCCOc2cc3ccccc3cc2C(=O)Nc2ccc(Cl)cc2O)cc2ccccc12`, 17.2 µM corresponded to half-maximal inhibition in test [1] (IC50). The figures for the GI50 in the test with MDA-MB-231 and in the test with MDA-MB-468 were 2.68 µM and 0.55 µM, respectively.
`NCCCOc1c(C(=O)NCCOc2cc3ccccc3cc2C(=O)Nc2ccc(Cl)cc2O)ccc2ccccc12` returned an IC50 in test [1] of 24 µM. Further, the values for the GI50 with MDA-MB-231 and with MDA-MB-468 were 3.12 µM and 1.93 µM, respectively.
With `NCCCOc1cc(C(=O)NCCOc2cc3ccccc3cc2C(=O)Nc2ccc(Cl)cc2O)c2ccccc2c1`, in test [1], the half-maximal inhibitory concentration (IC50) worked out at 19 µM. For the same molecule, the concentration for 50% growth inhibition (GI50) is 3.82 µM in the test with MDA-MB-231 and 1.65 µM in the test with MDA-MB-468.
Molecule `NCCCOc1ccc2ccccc2c1C(=O)NCCOc1cc2ccccc2cc1C(=O)Nc1ccc(Cl)cc1O` registered an IC50 in test [1] of 18.9 µM. Besides, the GI50 worked out at 4.31 µM in the test with MDA-MB-231 and 1.7 µM in the test on MDA-MB-468.

As a reminder, the IC50 is the concentration that gives 50% inhibition. As a reminder, the GI50 is the concentration that inhibits growth by half.
